SENP7 block = SENP7 protease inhibition. Q9BQF6. recombinant SENP7, Z-RLRGG-aminoluciferin luminescence, 40 min. inhibition, % at 5 µM. 330,000 tested, 1.5% active;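 active means inhibition above about 50% at the single test dose, limit read from the data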;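 further: plate controls were DMSO with enzyme for no effect and no enzyme buffer wells for full effect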
SENP8 block-1 = inhibitors of human SENP8 protease | Q96LD8 | recombinant SENP8, Nedd8 substrate fluorescence | inhibition, % at 20 µM | 360,000 tested, 0.64% active | AID 602440; in the data active means inhibition mostly above about 40%, no sharp cut-off; inactive means mostly below about 27%
UBC13 polyUb = inhibitors of human UBC13 polyubiquitin chain formation | 330,000 tested, 0.47% active | TR-FRET | P61088 | inhibition, % at 20 µM; in the data active means inhibition above about 45%, passing the limit was not always enough
Apaf-1 inh = inhibitors of human Apaf-1 apoptosome | AID 489030 | O14727 | 330,000 tested, 0.71% active | reconstituted apoptosome caspase-3 activity, DEVD-Rh110 fluorescence | inhibition, % at 20 µM; active means inhibition of at least 40% at 20 µM;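 further: plate controls were DMSO wells for no effect and DEVD-CHO caspase inhibitor wells for full effect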
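System: reconstituted apoptosome with Apaf-1, cytochrome c, caspase-9, procaspase-3, dATP; Signal: Rh110 fluorescence intensity; Schedule: 30 min compound preincubation, 50 min activation, room temperature; Reagent: cytochrome c trigger plus (Z-DEVD)2-Rh110 caspase-3 substrate.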
SENP8 block-2 = inhibitors of human SENP8 protease. Q96LD8. purified SENP8, Z-RLRGG-aminoluciferin cleavage, luminescence. inhibition, % at 10 µM. 330,000 tested, 1.2% active. AID 2540; in the data active means inhibition above about 50%
SENP6 inh = SENP6 protease inhibition; inhibition, % at 10 µM; Recombinant SENP6 catalytic domain, aminoluciferin luminescence; 330,000 tested, 1.8% active; Q9GZR1; AID 2599;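 active means inhibition above about 50% at the single tested dose, limit read from the data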;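 further: plate controls were DMSO wells with enzyme for no effect and DMSO wells lacking enzyme for full effect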
SENP8 confirm = confirmation of human SENP8 protease inhibitors; AID 488912; Recombinant SENP8, Z-RLRGG-aminoluciferin luminescence, 60 min; shares compounds with SENP7 block; inhibition, % at 12.5 µM; 6,200 tested, 40% active;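 active means mean inhibition across replicates above about 50%, limit read from the data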
SENP6 confirm = confirmation of human SENP6 protease inhibitors | shares compounds with SENP7 block | recombinant SENP6, Z-RLRGG-aminoluciferin luminescence | inhibition, % at 12.5 µM | 6,200 tested, 58% active | AID 488915
SENP7 confirm = human SENP7 inhibition, confirmed | shares compounds with SENP7 block | recombinant SENP7, Z-RLRGG-aminoluciferin luminescence, 40 min | inhibition, % at 12.5 µM | 6,200 tested, 69% active | AID 488917
Casp3 SENP sel = caspase-3 inhibition (SENP selectivity assay); shares compounds with SENP7 block; purified caspase-3, Z-DEVD-aminoluciferin luminescence, 60 min; inhibition, % at 12.5 µM; 6,200 tested, 60% active; AID 488918;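 active means mean inhibition above about 50%, limit read from the data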;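 further: plate controls were enzyme with DMSO for no effect and wells without caspase-3 for full effect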
Luc interf = luminescence interference (SENP counter-screen); AID 488919; 6,200 tested, 39% active; inhibition, % at 12.5 µM; shares compounds with SENP7 block; Pre-incubated SENP8/Z-RLRGG-aminoluciferin, luciferase luminescence interference;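 active means mean inhibition above about 50% when retested at one dose, limit read from the data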;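 further: plate controls were DMSO wells with completed reaction for no effect and substrate without enzyme for full effect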
* marks the source's active call; other numbers are inactive results. This is a sample that favours compounds with a hit; in the whole collection about 3.1% have one here.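 How the source made its calls, unless noted: active means mean inhibition above about 50% in the one-dose retest (limit read from the data); inactive means the rest.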

What do the screens show for `Cc1[nH]n(-c2ccccc2)c(=O)c1N=Nc1ccccc1C(=O)O`?
SENP7 block: 3; SENP8 block-1: 27; UBC13 polyUb: -8; Apaf-1 inh: 13; SENP8 block-2: 1; SENP6 inh: 2

What do the screens show for `CCN(CC)S(=O)(=O)c1ccc(NC(=O)COC(=O)CNC(=O)C2CCCCC2)cc1`?
SENP7 block: -6; SENP8 block-1: 5; UBC13 polyUb: -1; Apaf-1 inh: 5; SENP8 block-2: 0; SENP6 inh: -5

How did CSc1ncc(-c2ccccc2)cn1 do in these assays?
SENP7 block: 2; SENP8 block-1: 12; UBC13 polyUb: 2; Apaf-1 inh: 2; SENP8 block-2: -8; SENP6 inh: 20

Results for CCCNC(=O)C1(C)CCN(C(=O)c2c(Cl)cccc2Cl)C1 (stereo not drawn) ?
SENP8 block-1: -9

What do the screens show for `O=C(/C=C/c1ccc(O)c(O)c1)c1ccc(S(=O)(=O)N2CCCCCC2)cc1`?
SENP7 block: -3; SENP8 block-1: 27; UBC13 polyUb: -33; Apaf-1 inh: 16; SENP8 block-2: -9; SENP6 inh: -22

Results for COc1cccc(/C=C/C(=C2/C(=O)N(c3ccccc3)N=C2C)c2ccc(C)cc2)c1OC ?
SENP7 block: 10; SENP8 block-1: 19; UBC13 polyUb: -22; Apaf-1 inh: 23; SENP8 block-2: -6; SENP6 inh: -8

What do the screens show for `CC1(C(=O)Nc2cnc3ccccc3c2)CCN1Cc1ccc(-c2ccccc2)o1` (stereo not drawn)?
SENP8 block-1: -16

Results for O=C(COC(=O)c1ccc([N+](=O)[O-])s1)Nc1ccccc1 ?
SENP7 block: 36; SENP8 block-1: 33; UBC13 polyUb: -3; Apaf-1 inh: 24; SENP8 block-2: 53*; SENP6 inh: 64*; SENP8 confirm: 82*; SENP6 confirm: 88*; SENP7 confirm: 50; Casp3 SENP sel: 20; Luc interf: -6

What do the screens show for `NC(=O)c1ccccc1N/C=C/C(=O)c1ccco1`?
SENP7 block: 42; SENP8 block-1: -398; UBC13 polyUb: -3; Apaf-1 inh: -2; SENP8 block-2: 48; SENP6 inh: 73*; SENP8 confirm: 72*; SENP6 confirm: 69*; SENP7 confirm: 87*; Casp3 SENP sel: 86*; Luc interf: 72*

Results for N/C(=N/OCC(=O)Nc1cccc2ccccc12)c1nonc1N ?
SENP7 block: 7; SENP8 block-1: 3; UBC13 polyUb: 4; Apaf-1 inh: -6; SENP8 block-2: -7; SENP6 inh: -8

How did O=C(NNC(=O)C1CCC1)c1ccc(F)cc1 do in these assays?
SENP8 block-1: 18

Results for CC(=O)Nc1ccc(-c2nc3cc(Cl)ccc3o2)cc1 ?
SENP7 block: 59*; SENP8 block-1: -426; UBC13 polyUb: 7; Apaf-1 inh: -15; SENP8 block-2: 44; SENP6 inh: 57*; SENP8 confirm: 25; SENP6 confirm: 24; SENP7 confirm: 53*; Casp3 SENP sel: 37; Luc interf: 31

Results for NC(=O)c1ccccc1-c1nc(-c2ccccc2)no1 ?
SENP7 block: 4; SENP8 block-1: 18; UBC13 polyUb: 7; Apaf-1 inh: 0; SENP8 block-2: -17; SENP6 inh: -42

Results for Cc1ccn2c(c1)nc(=S)n2C(=O)c1ccccc1 ?
SENP7 block: 76*; SENP8 block-1: -16; UBC13 polyUb: 3; Apaf-1 inh: 0; SENP8 block-2: -7; SENP6 inh: 60*; SENP8 confirm: 41; SENP6 confirm: 52*; SENP7 confirm: 76*; Casp3 SENP sel: 39; Luc interf: 41

Results for O=C(Nc1ccc(F)cc1F)c1cc2ccccc2oc1=O ?
SENP7 block: 63*; SENP8 block-1: 17; UBC13 polyUb: -4; Apaf-1 inh: -2; SENP8 block-2: 7; SENP6 inh: 28; SENP8 confirm: 7; SENP6 confirm: 6; SENP7 confirm: 46; Casp3 SENP sel: 54*; Luc interf: 23

How did CCO[C@@H]1OC(C(=O)N2CCN(Cc3ccc4c(c3)OCO4)CC2)=C[C@H](c2ccc(Br)cc2)[C@H]1CCCO do in these assays?
SENP7 block: 0; SENP8 block-1: 15; UBC13 polyUb: 26; Apaf-1 inh: 35; SENP8 block-2: -1; SENP6 inh: -14

What do the screens show for `O=C(N/N=C/c1cccs1)c1n[nH]c2c1CCC2`?
SENP7 block: 77*; SENP8 block-1: 4; UBC13 polyUb: -8; Apaf-1 inh: -3; SENP8 block-2: 50; SENP6 inh: 79*; SENP8 confirm: 41; SENP6 confirm: 70*; SENP7 confirm: 89*; Casp3 SENP sel: 90*; Luc interf: 51*

How did COc1ccc(NC(=O)/C=C/c2ccc3c(c2)OCO3)cc1 do in these assays?
SENP7 block: 79*; SENP8 block-1: 4; UBC13 polyUb: -10; Apaf-1 inh: -8; SENP8 block-2: 45; SENP6 inh: 67*; SENP8 confirm: 29; SENP6 confirm: 34; SENP7 confirm: 77*; Casp3 SENP sel: 67*; Luc interf: 72*

Results for c1ccc(-c2nc3ccccc3[nH]2)nc1 ?
SENP7 block: 75*; SENP8 block-1: -29; UBC13 polyUb: -9; Apaf-1 inh: 6; SENP8 block-2: 48; SENP6 inh: 69*; SENP8 confirm: 61*; SENP6 confirm: 60*; SENP7 confirm: 88*; Casp3 SENP sel: 90*; Luc interf: 70*

What do the screens show for `O=C1NC2NC(=O)N(C(Cc3ccccc3)C(=O)O)C2N1` (stereo not drawn)?
SENP7 block: 5; SENP8 block-1: 17; UBC13 polyUb: 5; Apaf-1 inh: -7; SENP8 block-2: 2; SENP6 inh: 60*; SENP8 confirm: -26; SENP6 confirm: -24; SENP7 confirm: -11; Casp3 SENP sel: -6; Luc interf: -8

How did Cc1ccc(S(=O)(=O)Oc2ccc(/C=N/N=C3/NC(=O)C(CC(=O)O)S3)cc2)cc1 (stereo not drawn) do in these assays?
SENP7 block: 2; SENP8 block-1: 12; UBC13 polyUb: -14; Apaf-1 inh: 7; SENP8 block-2: 4; SENP6 inh: 3

How did Cc1ccc(-c2nc(-c3ccncc3)no2)c(Cl)c1 do in these assays?
SENP7 block: 89*; SENP8 block-1: 4; UBC13 polyUb: -5; Apaf-1 inh: 8; SENP8 block-2: 75*; SENP6 inh: 71*; SENP8 confirm: -8; SENP6 confirm: 10; SENP7 confirm: 42; Casp3 SENP sel: 28; Luc interf: 27
